From ChEMBL document CHEMBL1914423, “New imidazo[2,1-b]thiazole derivatives: synthesis, in vitro anticancer evaluation, and in silico studies” (Eur J Med Chem, 2011)

Columns and labels:
Format in all cases: functional
A498 = assay: Anticancer activity against human A498 cells after 48 hrs by SRB assay; details: A498, 48 h
How it was run: (§1)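 NCI five-dose screen. Cells in RPMI 1640 with 5% FBS and 2 mM L-glutamine, seeded at 5000–40,000 cells/well according to doubling time, then pre-incubated 24 h at 37 °C in 5% CO2. Drugs dissolved in DMSO, five concentrations by 10-fold or 1/2-log dilution. Cells fixed with TCA, SRB-stained, A515 read. IC50 solved from [(Ti−Tz)/(C−Tz)]×100 = 50.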

SN12C = assay: Anticancer activity against human SN12C cells after 48 hrs by SRB assay
HCC 2998 = assay: Anticancer activity against human HCC2998 cells after 48 hrs by SRB assay; details: HCC 2998, 48 h; how it was run: as §1
NCI-H226 = assay: Anticancer activity against human NCI-H226 cells after 48 hrs by SRB assay; details: NCI-H226, 48 h
OVCAR-3 = assay: Anticancer activity against human OVCAR3 cells after 48 hrs by SRB assay; details: OVCAR-3, 48 h
IGROV-1 = assay: Anticancer activity against human IGROV1 cells after 48 hrs by SRB assay; details: IGROV-1, 48 h; how it was run: as §1
UACC-257 = assay: Anticancer activity against human UACC257 cells after 48 hrs by SRB assay; details: UACC-257, 48 h
How it was run: (§2)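 NCI-60 five-dose mode: cells in RPMI 1640 with 5% FBS and 2 mM glutamine, plated at 5000–40,000 cells/well, and preincubated 24 h, with time-zero plates TCA-fixed. Drug given at five concentrations (10-fold or ½-log serial dilutions). Cold TCA fixation 60 min at 4 °C, SRB stain, Tris solubilization, A515. IC50 taken where [(Ti−Tz)/(C−Tz)]×100 = 50.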

MCF7 = assay: Anticancer activity against human MCF7 cells after 48 hrs by SRB assay; details: MCF7, 48 h; how it was run: as §1
SNB-75 = assay: Anticancer activity against human SNB75 cells after 48 hrs by SRB assay; details: SNB-75, 48 h
MDA-MB-231 = assay: Anticancer activity against human MDA-MB-231 cells after 48 hrs by SRB assay; details: MDA-MB-231, 48 h; how it was run: as §1
A549 = assay: Anticancer activity against human A549 cells after 48 hrs by SRB assay; details: A549, 48 h; how it was run: as §1
SW-620 = assay: Anticancer activity against human SW620 cells after 48 hrs by SRB assay; details: SW-620, 48 h; how it was run: as §2
MOLT-4 = assay: Anticancer activity against human MOLT4 cells after 48 hrs by SRB assay; details: MOLT-4, 48 h
CCRF-CEM = assay: Anticancer activity against human CCRF-CEM cells after 48 hrs by SRB assay; how it was run: as §1
[1] = Anticancer activity against human Hs 578T cells after 48 hrs by SRB assay; how it was run: as §1
NCI-H460 = assay: Anticancer activity against human NCI-H460 cells after 48 hrs by SRB assay; details: NCI-H460, 48 h
M14 = assay: Anticancer activity against human M14 cells after 48 hrs by SRB assay; details: M14, 48 h; how it was run: as §1
SK-MEL-28 = assay: Anticancer activity against human SK-MEL-28 cells after 48 hrs by SRB assay; details: SK-MEL-28, 48 h
SNB-19 = assay: Anticancer activity against human SNB19 cells after 48 hrs by SRB assay; details: SNB-19, 48 h
TK-10 = assay: Anticancer activity against human TK10 cells after 48 hrs by SRB assay; details: TK-10, 48 h; how it was run: as §2
KM12 = assay: Anticancer activity against human KM12 cells after 48 hrs by SRB assay; details: KM12, 48 h; how it was run: as §1
SF-295 = assay: Anticancer activity against human SF295 cells after 48 hrs by SRB assay; details: SF-295, 48 h
ACHN = assay: Anticancer activity against human ACHN cells after 48 hrs by SRB assay; how it was run: as §1
DU-145 = assay: Anticancer activity against human DU145 cells after 48 hrs by SRB assay; details: DU-145, 48 h; how it was run: as §1
UACC-62 = assay: Anticancer activity against human UACC62 cells after 48 hrs by SRB assay; details: UACC-62, 48 h; how it was run: as §2
OVCAR-8 = assay: Anticancer activity against human OVCAR8 cells after 48 hrs by SRB assay; details: OVCAR-8, 48 h
HCT-15 = assay: Anticancer activity against human HCT15 cells after 48 hrs by SRB assay; details: HCT-15, 48 h; how it was run: as §1
UO-31 = assay: Anticancer activity against human UO31 cells after 48 hrs by SRB assay; details: UO-31, 48 h; how it was run: as §2
NCI-H322M = assay: Anticancer activity against human NCI-H322M cells after 48 hrs by SRB assay
PC-3 = assay: Anticancer activity against human PC3 cells after 48 hrs by SRB assay; details: PC-3, 48 h
[2] = read-out: LC50 (the source's name)

In the case of `O=C(NCCNc1nccc(-c2c(-c3cccc(O)c3)nc3sccn23)n1)Nc1cccc(C(F)(F)F)c1`, the GI50 (A498) is reported as 7.33 µM, the TGI (A498) is reported as 32.6 µM and the CC50 (A498; [2]) is reported as > 100 µM. The GI50 (SN12C) was 3.42 µM, the TGI (SN12C) was 20 µM and the CC50 (SN12C; [2]) was > 100 µM. The GI50 (HCC 2998) was 2.68 µM, the TGI (HCC 2998) was 5.77 µM and the CC50 (HCC 2998; [2]) was 74.9 µM. For the same compound, the GI50 (NCI-H226) was 9.99 µM, the LC50 (concentration killing 50% of tumour cells) (NCI-H226) was 81 µM and the TGI (NCI-H226) was 28.5 µM. The GI50 (OVCAR-3) was 5.52 µM, the TGI (OVCAR-3) was 22.7 µM and the CC50 (OVCAR-3; [2]) was 87.3 µM. It also gave a GI50 (IGROV-1) of 3.48 µM, a TGI (IGROV-1) of 13.1 µM and a CC50 (IGROV-1; [2]) of 93.4 µM. For the same compound, the GI50 (UACC-257) was 2.51 µM, the TGI (UACC-257) was 6.94 µM and the CC50 (UACC-257; [2]) was 59.8 µM. It also gave a GI50 (MCF7) of 3.57 µM, a TGI (MCF7) of 16 µM and a CC50 (MCF7; [2]) of 78.1 µM. It also gave a GI50 (SNB-75) of 2.5 µM, a TGI (SNB-75) of 12.7 µM and a CC50 (SNB-75; [2]) of 62.5 µM. The GI50 (MDA-MB-231) was 3.52 µM, the TGI (MDA-MB-231) was 12.3 µM and the CC50 (MDA-MB-231; [2]) was > 100 µM. The GI50 (A549) was 2.98 µM, the LC50 (concentration giving 50% net tumour cell kill) (A549) was > 100 µM and the TGI (A549) was 8.44 µM. It also gave a GI50 (SW-620) of 3.84 µM, a TGI (SW-620) of 13.4 µM and a CC50 (SW-620; [2]) of 64.5 µM. The GI50 (MOLT-4) was 3.6 µM, the TGI (MOLT-4) was 14.6 µM and the CC50 (MOLT-4; [2]) was > 100 µM. The GI50 (CCRF-CEM) was 3.25 µM, the TGI (CCRF-CEM) was 13.7 µM and the CC50 (CCRF-CEM; [2]) was > 100 µM. The GI50 [1] was 3.56 µM, the TGI [1] was 17.8 µM and the CC50 [1, 2] was > 100 µM. For the same compound, the GI50 (NCI-H460) was 4.79 µM, the LC50 (NCI-H460) was 83.5 µM and the TGI (NCI-H460) was 20.8 µM. It also gave a GI50 (M14) of 1.79 µM, a TGI (M14) of 3.39 µM and a CC50 (M14; [2]) of 6.41 µM. For the same compound, the GI50 (SK-MEL-28) was 2.68 µM, the TGI (SK-MEL-28) was 10 µM and the CC50 (SK-MEL-28; [2]) was 62.2 µM. For the same compound, the GI50 (SNB-19) was 5.08 µM, the TGI (SNB-19) was 36.2 µM and the CC50 (SNB-19; [2]) was > 100 µM. The GI50 (TK-10) was 3.66 µM, the TGI (TK-10) was 11.1 µM and the CC50 (TK-10; [2]) was 94.5 µM. The GI50 (KM12) was 2.78 µM, the TGI (KM12) was 6.98 µM and the CC50 (KM12; [2]) was 29.9 µM. For the same compound, the GI50 (SF-295) was 4.16 µM, the TGI (SF-295) was 29.7 µM and the CC50 (SF-295; [2]) was > 100 µM. The GI50 (ACHN) was 5.79 µM, the TGI (ACHN) was 45.7 µM and the CC50 (ACHN; [2]) was > 100 µM. For the same compound, the GI50 (DU-145) was 5.37 µM, the TGI (DU-145) was 30 µM and the CC50 (DU-145; [2]) was > 100 µM. The GI50 (UACC-62) was 1.94 µM, the TGI (UACC-62) was 6.51 µM and the CC50 (UACC-62; [2]) was 28.2 µM. The GI50 (OVCAR-8) was 3.56 µM, the TGI (OVCAR-8) was 11 µM and the CC50 (OVCAR-8; [2]) was 37.6 µM. For the same compound, the GI50 (HCT-15) was 4.26 µM, the TGI (HCT-15) was 24.1 µM and the CC50 (HCT-15; [2]) was > 100 µM. For the same compound, the GI50 (UO-31) was 3.25 µM, the TGI (UO-31) was 16.8 µM and the CC50 (UO-31; [2]) was 98.1 µM. The GI50 (NCI-H322M) was 6.13 µM, the TGI (NCI-H322M) was 26 µM and the CC50 (NCI-H322M; [2]) was > 100 µM. The GI50 (PC-3) was 2.94 µM, the TGI (PC-3) was 12.6 µM and the CC50 (PC-3; [2]) was > 100 µM.
